Laboratory results from ChEMBL document CHEMBL4732233, “Faropenem reacts with serine and metallo-β-lactamases to give multiple products” (Eur J Med Chem, 2021).

Experiments:
[1] = Inhibition of KPC-2 (unknown origin); set-up: species or system Bacteria
[2] = Drug metabolism assessed as OXA10 (unknown origin)-mediated compound hydrolysis by measuring (R)-2-((1S,2R)-1-carboxy-2-hydroxypropyl)-5-((R)-tetrahydrofuran-2-yl)-2,3-dihydrothiazole-4-carboxylic acid formation at 5 mM incubated for 16 hrs by 1H-NMR based analysis; type: ADME; conditions: bacteria, 5000 µM
Outline: (§1)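 OXA-10 at 5 μM with 5 mM faropenem, incubated 16 h in 50 mM sodium phosphate, pH 7.5, 10% (v/v) D2O. Product formation read by 1H NMR (700 MHz) methyl group resonances.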

[3] = Drug metabolism assessed as OXA-23 (unknown origin)-mediated compound hydrolysis by measuring (R)-2-((1S,2R)-1-carboxy-2-hydroxypropyl)-5-((R)-tetrahydrofuran-2-yl)-2,3-dihydrothiazole-4-carboxylic acid formation at 2 mM incubated for 15 mins by 1H-NMR based analysis; type: ADME; conditions: bacteria, 0.25 h, 2000 µM
[4] = Drug metabolism assessed as OXA-48 (unknown origin)-mediated compound hydrolysis by measuring (R)-2-((1S,2R)-1-carboxy-2-hydroxypropyl)-5-((R)-tetrahydrofuran-2-yl)-2,3-dihydrothiazole-4-carboxylic acid formation at 5 mM incubated for 55 mins by 1H-NMR based analysis; type: ADME; conditions: bacteria, 5000 µM
Outline: (§2)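 Reaction of OXA-48 (5 μM) with 5 mM faropenem for 55 min in 50 mM sodium phosphate pH 7.5, 10% (v/v) D2O. Products assigned from methyl group resonances in 700 MHz 1H NMR spectra.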

[5] = Drug metabolism assessed as VIM-1 (unknown origin)-mediated compound hydrolysis by measuring (R)-2-((1S,2R)-1-carboxy-2-hydroxypropyl)-5-((R)-tetrahydrofuran-2-yl)-2,3-dihydrothiazole-4-carboxylic acid formation at 5 mM incubated for 5 mins by 1H-NMR based analysis; type: ADME; conditions: bacteria, 5000 µM
[6] = Drug metabolism assessed as VIM-2 (unknown origin)-mediated compound hydrolysis by measuring (R)-2-((1S,2R)-1-carboxy-2-hydroxypropyl)-5-((R)-tetrahydrofuran-2-yl)-2,3-dihydrothiazole-4-carboxylic acid formation at 5 mM incubated for 5 mins by 1H-NMR based analysis; type: ADME; conditions: bacteria, 5000 µM
[7] = Drug metabolism assessed as NDM-1 (unknown origin)-mediated compound hydrolysis by measuring (R)-2-((1S,2R)-1-carboxy-2-hydroxypropyl)-5-((R)-tetrahydrofuran-2-yl)-2,3-dihydrothiazole-4-carboxylic acid formation at 5 mM incubated for 5 mins by 1H-NMR based analysis; type: ADME; conditions: bacteria, 5000 µM
Outline: (§3)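 NDM-1 used at 5 μM with 5 mM faropenem, 5 min incubation, in 50 mM sodium phosphate, pH 7.5, 10% (v/v) D2O. Degradation products monitored by 700 MHz 1H NMR via methyl group signals.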

[8] = Drug metabolism assessed as KPC-2 (unknown origin)-mediated compound hydrolysis by measuring (R)-2-((1S,2R)-1-carboxy-2-hydroxypropyl)-5-((R)-tetrahydrofuran-2-yl)-2,3-dihydrothiazole-4-carboxylic acid formation at 5 mM incubated for 72 mins by 1H-NMR based analysis; type: ADME; conditions: bacteria, 1.2 h, 5000 µM
[9] = Drug metabolism assessed as L1 (unknown origin)-mediated compound hydrolysis by measuring (R)-2-((1S,2R)-1-carboxy-2-hydroxypropyl)-5-((R)-tetrahydrofuran-2-yl)-2,3-dihydrothiazole-4-carboxylic acid formation at 5 mM incubated for 5 mins by 1H-NMR based analysis; type: ADME; conditions: bacteria, 5000 µM
Outline: (§4)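 L1 enzyme (125 nM) reacted with 5 mM faropenem for 5 min in 50 mM sodium phosphate pH 7.5 containing 10% (v/v) D2O. Product species assigned by 1H NMR (700 MHz) methyl resonances.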

[10] = Drug metabolism assessed as OXA10 (unknown origin)-mediated compound hydrolysis by measuring (S)-2-((1S,2R)-1-carboxy-2-hydroxypropyl)-5-((R)-tetrahydrofuran-2-yl)-2,3-dihydrothiazole-4-carboxylic acid formation at 5 mM incubated for 16 hrs by 1H-NMR based analysis; type: ADME; conditions: bacteria, 5000 µM; outline: as §1
[11] = Drug metabolism assessed as OXA-23 (unknown origin)-mediated compound hydrolysis by measuring (S)-2-((1S,2R)-1-carboxy-2-hydroxypropyl)-5-((R)-tetrahydrofuran-2-yl)-2,3-dihydrothiazole-4-carboxylic acid formation at 2 mM incubated for 15 mins by 1H-NMR based analysis; type: ADME; conditions: bacteria, 0.25 h, 2000 µM
[12] = Drug metabolism assessed as OXA-48 (unknown origin)-mediated compound hydrolysis by measuring (S)-2-((1S,2R)-1-carboxy-2-hydroxypropyl)-5-((R)-tetrahydrofuran-2-yl)-2,3-dihydrothiazole-4-carboxylic acid formation at 5 mM incubated for 55 mins by 1H-NMR based analysis; type: ADME; conditions: bacteria, 5000 µM; outline: as §2
[13] = Drug metabolism assessed as VIM-1 (unknown origin)-mediated compound hydrolysis by measuring (S)-2-((1S,2R)-1-carboxy-2-hydroxypropyl)-5-((R)-tetrahydrofuran-2-yl)-2,3-dihydrothiazole-4-carboxylic acid formation at 5 mM incubated for 5 mins by 1H-NMR based analysis; type: ADME; conditions: bacteria, 5000 µM
[14] = Drug metabolism assessed as VIM-2 (unknown origin)-mediated compound hydrolysis by measuring (S)-2-((1S,2R)-1-carboxy-2-hydroxypropyl)-5-((R)-tetrahydrofuran-2-yl)-2,3-dihydrothiazole-4-carboxylic acid formation at 5 mM incubated for 5 mins by 1H-NMR based analysis; type: ADME; conditions: bacteria, 5000 µM
[15] = Drug metabolism assessed as NDM-1 (unknown origin)-mediated compound hydrolysis by measuring (S)-2-((1S,2R)-1-carboxy-2-hydroxypropyl)-5-((R)-tetrahydrofuran-2-yl)-2,3-dihydrothiazole-4-carboxylic acid formation at 5 mM incubated for 5 mins by 1H-NMR based analysis; type: ADME; conditions: bacteria, 5000 µM; outline: as §3
[16] = Drug metabolism assessed as KPC-2 (unknown origin)-mediated compound hydrolysis by measuring (S)-2-((1S,2R)-1-carboxy-2-hydroxypropyl)-5-((R)-tetrahydrofuran-2-yl)-2,3-dihydrothiazole-4-carboxylic acid formation at 5 mM incubated for 72 mins by 1H-NMR based analysis; type: ADME; conditions: bacteria, 1.2 h, 5000 µM
[17] = Drug metabolism assessed as L1 (unknown origin)-mediated compound hydrolysis by measuring (S)-2-((1S,2R)-1-carboxy-2-hydroxypropyl)-5-((R)-tetrahydrofuran-2-yl)-2,3-dihydrothiazole-4-carboxylic acid formation at 5 mM incubated for 5 mins by 1H-NMR based analysis; type: ADME; conditions: bacteria, 5000 µM; outline: as §4
[18] = Drug metabolism assessed as OXA10 (unknown origin)-mediated compound hydrolysis by measuring (R)-2-((1S,2R)-1-carboxy-2-hydroxypropyl)-5-(4-hydroxybutylidene)-2,5-dihydrothiazole-4-carboxylic acid formation at 5 mM incubated for 16 hrs by 1H-NMR based analysis; type: ADME; conditions: bacteria, 5000 µM; outline: as §1
[19] = Drug metabolism assessed as OXA-23 (unknown origin)-mediated compound hydrolysis by measuring (R)-2-((1S,2R)-1-carboxy-2-hydroxypropyl)-5-(4-hydroxybutylidene)-2,5-dihydrothiazole-4-carboxylic acid formation at 2 mM incubated for 15 mins by 1H-NMR based analysis; type: ADME; conditions: bacteria, 0.25 h, 2000 µM
[20] = Drug metabolism assessed as OXA-48 (unknown origin)-mediated compound hydrolysis by measuring (R)-2-((1S,2R)-1-carboxy-2-hydroxypropyl)-5-(4-hydroxybutylidene)-2,5-dihydrothiazole-4-carboxylic acid formation at 5 mM incubated for 55 mins by 1H-NMR based analysis; type: ADME; conditions: bacteria, 5000 µM; outline: as §2
[21] = Drug metabolism assessed as VIM-1 (unknown origin)-mediated compound hydrolysis by measuring (R)-2-((1S,2R)-1-carboxy-2-hydroxypropyl)-5-(4-hydroxybutylidene)-2,5-dihydrothiazole-4-carboxylic acid formation at 5 mM incubated for 5 mins by 1H-NMR based analysis; type: ADME; conditions: bacteria, 5000 µM
[22] = Drug metabolism assessed as VIM-2 (unknown origin)-mediated compound hydrolysis by measuring (R)-2-((1S,2R)-1-carboxy-2-hydroxypropyl)-5-(4-hydroxybutylidene)-2,5-dihydrothiazole-4-carboxylic acid formation at 5 mM incubated for 5 mins by 1H-NMR based analysis; type: ADME; conditions: bacteria, 5000 µM
[23] = Drug metabolism assessed as NDM-1 (unknown origin)-mediated compound hydrolysis by measuring (R)-2-((1S,2R)-1-carboxy-2-hydroxypropyl)-5-(4-hydroxybutylidene)-2,5-dihydrothiazole-4-carboxylic acid formation at 5 mM incubated for 5 mins by 1H-NMR based analysis; type: ADME; conditions: bacteria, 5000 µM; outline: as §3
[24] = Drug metabolism assessed as KPC-2 (unknown origin)-mediated compound hydrolysis by measuring (R)-2-((1S,2R)-1-carboxy-2-hydroxypropyl)-5-(4-hydroxybutylidene)-2,5-dihydrothiazole-4-carboxylic acid formation at 5 mM incubated for 72 mins by 1H-NMR based analysis; type: ADME; conditions: bacteria, 1.2 h, 5000 µM
[25] = Drug metabolism assessed as L1 (unknown origin)-mediated compound hydrolysis by measuring (R)-2-((1S,2R)-1-carboxy-2-hydroxypropyl)-5-(4-hydroxybutylidene)-2,5-dihydrothiazole-4-carboxylic acid formation at 5 mM incubated for 5 mins by 1H-NMR based analysis; type: ADME; conditions: bacteria, 5000 µM; outline: as §4
[26] = Drug metabolism assessed as OXA10 (unknown origin)-mediated compound hydrolysis by measuring (S)-2-((1S,2R)-1-carboxy-2-hydroxypropyl)-5-(4-hydroxybutylidene)-2,5-dihydrothiazole-4-carboxylic acid formation at 5 mM incubated for 16 hrs by 1H-NMR based analysis; type: ADME; conditions: bacteria, 5000 µM; outline: as §1

C[C@@H](O)[C@H]1C(=O)N2C(C(=O)O)=C([C@H]3CCCO3)S[C@H]12 [FAROPENEM]
Ki [1]: 44.1 µM | Drug metabolism [2]: Metabolite_Detected | Drug metabolism [3]: Metabolite_Detected | Drug metabolism [4]: Metabolite_Detected | Drug metabolism [5]: Metabolite_Detected | Drug metabolism [6]: Metabolite_Detected | Drug metabolism [7]: Metabolite_Detected | Drug metabolism [8]: Metabolite_Detected | Drug metabolism [9]: Metabolite_Detected | Drug metabolism [10]: Metabolite_Detected | Drug metabolism [11]: Metabolite_Detected | Drug metabolism [12]: Metabolite_Detected | Drug metabolism [13]: Metabolite_Detected | Drug metabolism [14]: Metabolite_Detected | Drug metabolism [15]: Metabolite_Detected | Drug metabolism [16]: Metabolite_Detected | Drug metabolism [17]: Metabolite_Detected | Drug metabolism [18]: Metabolite_Detected | Drug metabolism [19]: Metabolite_Detected | Drug metabolism [20]: Metabolite_Detected | Drug metabolism [21]: Metabolite_Detected | Drug metabolism [22]: Metabolite_Detected | Drug metabolism [23]: Metabolite_Detected | Drug metabolism [24]: Metabolite_Detected | Drug metabolism [25]: Metabolite_Detected | Drug metabolism [26]: Metabolite_Detected
